Experimental data reported in publication PMC8837702 (Archives of toxicology, 2021).
Where two headings read alike, the source gives them in different places.

How the values were obtained:
recombinant human NAT2 = target: T1, recombinant human NAT2 (Homo sapiens, UniProt P11245); test: Recombinant human NAT2; type: biochemical; conditions: for inhibition of human NAT2: at concentrations up to 2 mM
T1 sequence (P11245 1-290): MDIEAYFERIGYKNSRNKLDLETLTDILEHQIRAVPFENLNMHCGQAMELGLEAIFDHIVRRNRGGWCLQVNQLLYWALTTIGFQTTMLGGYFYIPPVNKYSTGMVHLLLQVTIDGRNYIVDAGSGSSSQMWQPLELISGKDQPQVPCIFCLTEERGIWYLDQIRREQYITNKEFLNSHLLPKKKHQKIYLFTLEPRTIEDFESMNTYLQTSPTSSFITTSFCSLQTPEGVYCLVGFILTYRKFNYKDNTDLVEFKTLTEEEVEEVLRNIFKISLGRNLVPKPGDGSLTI
Procedure, shortened: (§1)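 Lysates of S. pombe stably expressing recombinant human NAT1 (10 μM PABA) or NAT2 (10 μM SMZ) were run with 100 μM acetyl-CoA over a test-compound concentration series. Substrate and N-acetylated product were separated and measured by HPLC. IC50 came from nonlinear regression, reported as mean ± SEM (n=3).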

NAT1 [1] = target: T2, NAT1 (Homo sapiens, UniProt P18440); test: Recombinant human NAT1; type: biochemical; conditions: for fold less potent than compound 10 towards recombinant human NAT1: in vitro IC50 comparison; for IC50 NAT2/IC50 NAT1: ratio; for IC50 NAT2/IC50 NAT1 / fold lower IC50 for NAT1 versus NAT2: PABA (NAT1) vs SMZ (NAT2)
T2 sequence (P18440 1-290): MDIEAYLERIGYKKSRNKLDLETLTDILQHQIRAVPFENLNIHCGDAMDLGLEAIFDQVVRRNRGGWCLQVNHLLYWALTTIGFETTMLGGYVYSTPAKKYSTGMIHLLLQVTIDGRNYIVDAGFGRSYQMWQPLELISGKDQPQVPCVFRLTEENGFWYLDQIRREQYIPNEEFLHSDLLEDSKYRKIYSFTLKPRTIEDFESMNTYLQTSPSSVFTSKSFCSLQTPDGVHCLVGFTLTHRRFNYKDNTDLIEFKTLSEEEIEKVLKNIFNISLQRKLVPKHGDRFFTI
Procedure, shortened: as §1

MDA-MB-231 cells [2] = test: CytoSelect cell invasion assay, MDA-MB-231; type: cell-based, human; conditions: 24 hr, 0, 31.25, 62.5, 125 μM
Procedure, shortened: (§2)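 CytoSelect 24-well colorimetric invasion assay: 300,000 cells were seeded and allowed to invade toward medium containing 10% FBS for 24 hr with test compound present. Invasion was expressed as a percentage of the DMSO vehicle control. Mean ± SEM (n=3).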

NAT1 [3] = target: T2, NAT1; test: PABA N-acetylation in situ in cryopreserved human hepatocytes; type: cell-based
Procedure, shortened: (§3)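 Cultured cryopreserved human hepatocytes from five donors, all of intermediate NAT2 acetylator genotype, were incubated for 24 hr with 50 μM PABA or SMZ plus varying test-compound concentrations. Parent substrates and N-acetylated metabolites were separated and quantified by HPLC. Each point is the mean ± SEM over the 5 samples.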

[4] = test system: endogenous NAT1 in MCF-7 cells; test: N-acetylation capacity in MCF-7 cells; type: cell-based, human; conditions: 10 μM ABP or PABA, 4 hr
Procedure, shortened: (§4)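 Cells grown in DMEM with 10% FBS, penicillin and streptomycin at 37°C, 5% CO2, were taken to confluence. They were then exposed for 4 hr at 37°C to medium with 10 μM ABP or PABA and test compound. Collected medium was acidified with 1/10 volume 1 M acetic acid and spun at 13,000 g for 10 min. The supernatant was analysed by HPLC for N-acetyl products; n=3, mean ± SEM.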

MDA-MB-231 cells [5] = test: AlamarBlue cell viability and proliferation, MDA-MB-231; type: cell-based, human
Procedure, shortened: (§5)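 Cells were seeded in 96-well plates and left 24 hr. They were then treated with test compound (0–250 μM) in their own medium for up to 144 hr: MEBM with supplements for MCF-10A, DMEM with 10% FBS for MDA-MB-231. AlamarBlue (1/10 culture volume) was added 1 hr before each time point at 37°C, then fluorescence read (ex 570, em 580 nm). Mean ± SEM (n=4).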

human NAT1 = test: Reversibility of NAT1 inhibition in primary hepatocytes; type: cell-based; conditions: 100 or 200 μM for 1 hr, removed, then 10 μM PABA for 5 hr
MCF-10A cells = test: AlamarBlue cell viability and proliferation, MCF-10A; type: cell-based, human
Procedure, shortened: as §5

NAT2 = test: SMZ N-acetylation in situ in cryopreserved human hepatocytes; type: cell-based; conditions: 50 μM SMZ, 24 hr, concentrations up to 200 μM
Procedure, shortened: as §3

[6] = test system: endogenous NAT1 in MDA-MB-231 cells; test: N-acetylation capacity in MDA-MB-231 cells; type: cell-based, human; conditions: 10 μM ABP or PABA, 4 hr
Procedure, shortened: as §4

NAT1 [7] = target: T2, NAT1; type: biochemical; conditions: ABP as substrate
Procedure, shortened: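 Recombinant human NAT1 or NAT2 expressed in Schizosaccharomyces pombe, assayed in yeast lysate with 10 μM ABP, 100 μM acetyl-CoA and test compound at 0–200 μM. Substrate and N-acetylated product were separated and quantified by HPLC. The value is the mean ± SD of 3 experiments, with IC50 for each isozyme from nonlinear regression.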

MCF-7 cells = test: CytoSelect cell invasion assay, MCF-7; type: cell-based, human; conditions: 24 hr, 0, 31.25, 62.5, 125 μM
Procedure, shortened: as §2

[8] = target: T3, human NAT1 expressed in CHO cells (Homo sapiens, UniProt P18440); test: N-acetylation in situ in UV5 CHO cells expressing human NAT1 and CYP1A1; type: cell-based
T3 sequence (P18440 1-290): T2 sequence (P18440 1-290)
Procedure, shortened: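 UV5 CHO cells (nucleotide excision repair-deficient, XPD mutant) stably transfected with human CYP1A1 and NAT1*4 were plated 24 hr beforehand. Medium was then replaced with α-MEM containing 10 μM PABA or ABP plus test compound. After 2 hr, medium was sampled and N-acetylation quantified by HPLC. Mean ± SD of 3 experiments; IC50 by nonlinear regression.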

NAT1 [9] = conditions: cited from earlier work; for IC50: read-out: IC50 NAT1
[10] = read-out: IC50 for NAT1, in vitro, recombinant in yeast, 10 μM PABA, 100 μM AcCoA, Mean ± SEM (n=3)

1-(9,10-dihydro-8-hydroxy-9,10-dioxo-1-anthracenyl)4-ethyl ester [Analog 1]
inhibition of human NAT2 (recombinant human NAT2): No inhibition | fold less potent than compound 10 towards recombinant human NAT1 (NAT1 [1]): over 100 fold | IC50 NAT2/IC50 NAT1 (NAT1 [1]): >11.7 | IC50 (NAT1 [1]; [10]): 171 ± 4.7 µM

9,10-dihydro-9,10-dioxo-1,2-anthracenediyl diethyl ester [Compound 10]
cell invasion/migration, MDA-MB-231 (MDA-MB-231 cells [2]): dose-dependent inhibition | IC50 (NAT1 [3]; read-out: IC50, PABA N-acetylation in cryopreserved human hepatocytes, 50 μM PABA, 24 hr, 5 hepatocyte samples of intermediate NAT2 acetylator genotype): 158 ± 22 µM | N-acetylation of PABA and ABP in MCF-7 [4]: inhibited | cell viability, MDA-MB-231 (MDA-MB-231 cells [5]; 4-48 hr, 0-250 μM): did not decrease cell viability | cell proliferation, MDA-MB-231 (MDA-MB-231 cells [5]; 72 and 144 hr): dose-dependent decrease | IC50 (MDA-MB-231 cells [5]; read-out: IC50 for cell proliferation, MDA-MB-231, 72 hr): 32 µM | reversibility of inhibition of PABA N-acetylation (human NAT1): reversible | cell proliferation, MCF-10A (MCF-10A cells; non-tumorigenic cell line, later time points): a decrease in cell proliferation was observed | IC50 (MCF-10A cells; read-out: IC50 for cell proliferation, MCF-10A, 72 hr): 113 µM | inhibition of SMZ N-acetylation in cryopreserved human hepatocytes (NAT2): no inhibition | N-acetylation of PABA and ABP in MDA-MB-231 [6]: inhibited | fold lower IC50 for NAT1 versus NAT2, ABP N-acetylation (NAT1 [7]): over 50 fold | cell invasion/migration, MCF-7 (MCF-7 cells): dose-dependent inhibition | IC50 ([8]; read-out: in situ IC50, ABP N-acetylation in CHO cells, ABP as substrate): 81.6 ± 4.4 µM | IC50 ([8]; read-out: in situ IC50, PABA N-acetylation in CHO cells, PABA as substrate): 118 ± 5 µM | fold lower IC50 for NAT1 versus NAT2 (NAT1 [1]; in vitro): over 100 fold | IC50 NAT2/IC50 NAT1 (NAT1 [1]): 110 | IC50 (NAT1 [1]; [10]): 0.75 ± 0.2 µM

9,10-dihydro-9,10-dioxo-1,8-anthracenediyl diethyl ester [Analog 2]
inhibition of human NAT2 (recombinant human NAT2): No inhibition | fold less potent than compound 10 towards recombinant human NAT1 (NAT1 [1]): over 100 fold | IC50 NAT2/IC50 NAT1 (NAT1 [1]): >21.3 | IC50 (NAT1 [1]; [10]): 94 ± 6.8 µM

O=C1NC(=S)S/C1=C/c1cc(I)c(O)c(I)c1 [(5E)-[5-(4-hydroxy-3,5-diiodobenzylidene)-2-thioxo-1,3-thiazolidin-4-one]
fold more selective for NAT1 than NAT2 (NAT1 [9]): 25 fold | IC50 (NAT1 [9]): 0.732 µM

O=C1NC(=S)S/C1=C\c1ccccc1O [(Z)-5-(2-hydroxybenzylidene)-2-thioxothiazolidin-4-one]
IC50 (NAT1 [9]): 101 µM

O=C1c2ccccc2C(=O)c2c1ccc(O)c2O [Analog 3 (Alizarin), 1,2-dihydroxyanthraquinone]
IC50 (NAT1 [3]): 70 ± 1.4 µM | IC50 (recombinant human NAT2): 98.6 ± 9.4 µM | IC50 (NAT1 [1]): 0.886 ± 0.0895 µM | fold lower IC50 for NAT1 versus NAT2 (NAT1 [1]; in vitro): over 100 fold | IC50 NAT2/IC50 NAT1 (NAT1 [1]): 113
